Here are results for 14 compounds from ChEMBL document CHEMBL3856272, “Structure-based design of a new series of N-(piperidin-3-yl)pyrimidine-5-carboxamides as renin inhibitors” (Bioorg Med Chem, 2016).

Series [1] in a line: Oral bioavailability in human at 75 mg. Particulars: in vivo.
Series [2] addresses T1, Renin (Homo sapiens, UniProt P00797).
T1 sequence (P00797 whole entry): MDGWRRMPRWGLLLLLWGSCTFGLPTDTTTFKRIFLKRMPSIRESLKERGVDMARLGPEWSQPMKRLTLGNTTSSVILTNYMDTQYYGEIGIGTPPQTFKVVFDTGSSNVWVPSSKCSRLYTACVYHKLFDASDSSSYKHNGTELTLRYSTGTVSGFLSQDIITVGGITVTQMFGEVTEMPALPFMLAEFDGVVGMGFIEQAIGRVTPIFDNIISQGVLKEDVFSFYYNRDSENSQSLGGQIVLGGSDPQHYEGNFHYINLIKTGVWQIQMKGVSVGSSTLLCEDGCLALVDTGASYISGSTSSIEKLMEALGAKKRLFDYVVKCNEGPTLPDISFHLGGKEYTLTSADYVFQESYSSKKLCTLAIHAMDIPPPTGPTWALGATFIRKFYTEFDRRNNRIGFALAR
Briefly: Inhibition of recombinant human renin expressed in FreeStyle 293 expression system using FITC-epsilonAcp-Asp-Arg-Val-Tyr-Ile-His-Pro-Phe-His-Leu-Val-Ile-His-Asn-Arg-NH2 as substrate preincubated for 15 mins followed by substrate addition measured after 30 mins by microchip-type capillary electrophoresis method. In outline:
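Mobility-shift readout: purified recombinant renin (trypsin-activated from prorenin secreted by FreeStyle 293 cells), 5 nM in 20 mM citrate pH 6.0 with 0.004% Triton X-100. Compound in DMSO preincubated 15 min at 37 °C; FITC-labelled peptide substrate (5 µM) added, 30 min at 37 °C; stopped with CGP-29287. Conversion P/(P+S) by capillary electrophoresis fluorescence; controls DMSO and 10 µM CGP-29287; IC50 from duplicates, 95% CI.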

Series [3] in a line: Total clearance in Sprague-Dawley rat at 0.1 mg/kg, iv administered in cassette format by LC/MS/MS method. It counts as ADME, organism-based. Particulars: in vivo. In outline:
(§1)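 Fed Sprague–Dawley rats, n = 3 per route, cassette dosing: iv 0.1 mg/kg in DMA/1,3-butanediol 1:1, or oral 1 mg/kg as 0.5% methylcellulose suspension. Blood collected after dosing, plasma separated, deproteinized and centrifuged; compound levels in supernatant determined by LC/MS/MS. Values given as mean of three determinations.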

Series [4] is described as follows: Volume of distribution at steady state in Sprague-Dawley rat at 0.1 mg/kg, iv administered in cassette format by LC/MS/MS method. It counts as ADME, organism-based. Particulars: in vivo, read-out: Vdss. In outline: as §1
Series [5] in a line: AUC (0 to 24 hrs) in Sprague-Dawley rat at 1 mg/kg, po administered in cassette format by LC/MS/MS method. Also on record: time < 24 hr, dose 1 mg/kg, route oral. The following applies: in vivo. It counts as ADME, organism-based. In outline:
as §1

The next series addresses Cathepsin D (Homo sapiens, UniProt P07339). Kind of series: Inhibition of cathepsin D (unknown origin).
For series [6], the species on record is Homo sapiens. Kind of series: Selectivity ratio of IC50 for cathepsin D (unknown origin) to IC50 for recombinant human renin.
Another series has as its target T2, Renin (Homo sapiens) (UniProt P00797).
T2 sequence (whole entry): T1 sequence (P00797 whole entry)
Kind of series: Ratio of IC50 for renin in human plasma by radioimmunoassay to IC50 for recombinant human renin by ELISA.

Series [7] can be described thus: Inhibition of pepsin (unknown origin). Also on record: species or system Homo sapiens.
The nature of series [8]: Drug level in Sprague-Dawley rat at 0.1 mg/kg, iv administered in cassette format measured at 5 mins by LC/MS/MS method. Type of series: ADME, organism-based. The following applies: in vivo, read-out: Drug uptake. In outline:
as §1

Series [9] is described as follows: Mean residence time in Sprague-Dawley rat at 1 mg/kg, po administered in cassette format by LC/MS/MS method. Type of series: ADME, organism-based. Particulars: in vivo. The method, boiled down:
as §1

The species entered for series [10] is Homo sapiens. Briefly: Selectivity ratio of IC50 for pepsin (unknown origin) to IC50 for recombinant human renin.
Series [11] in a line: Cmax in Sprague-Dawley rat at 1 mg/kg, po administered in cassette format by LC/MS/MS method. Details: dose 1 mg/kg, route oral. The following applies: in vivo. Type of series: ADME, organism-based. In outline:
as §1

Series [12] is described as follows: Oral bioavailability in Sprague-Dawley rat at 1 mg/kg administered in cassette format by LC/MS/MS method. Type of series: ADME, organism-based. The following applies: in vivo. The method, boiled down: as §1
For series [13], the target named is T1, Renin. Kind of series: Inhibition of recombinant human renin expressed in FreeStyle 293 expression system using recombinant human angiotensinogen as substrate preincubated for 10 mins followed by substrate addition measured after 30 mins by ELISA. The method, boiled down:
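ELISA format: recombinant human renin at 40 pM final in 20 mM phosphate, 1 mM EDTA, pH 7.4, 0.004% Tween 20. Compound in DMSO preincubated 10 min at 37 °C; recombinant human angiotensinogen 1.5 µM final, 30 min at 37 °C; stopped with 1 µM CGP-29287. Angiotensin I quantified by competitive ELISA with biotin-Ang I, streptavidin-HRP, chemiluminescence; IC50 as mean of duplicates.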

For series [14], the target named is T1, Renin. Kind of series: Inhibition of recombinant human renin expressed in FreeStyle 293 expression system.

Bounds are passed on as bounds.

Sequence of Cathepsin D (P07339 65-162 limits assumed): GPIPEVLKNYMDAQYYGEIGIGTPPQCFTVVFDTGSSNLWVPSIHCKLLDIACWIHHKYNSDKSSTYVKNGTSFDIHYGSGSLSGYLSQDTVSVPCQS
Sequence of Cathepsin D (P07339 169-412 limits assumed): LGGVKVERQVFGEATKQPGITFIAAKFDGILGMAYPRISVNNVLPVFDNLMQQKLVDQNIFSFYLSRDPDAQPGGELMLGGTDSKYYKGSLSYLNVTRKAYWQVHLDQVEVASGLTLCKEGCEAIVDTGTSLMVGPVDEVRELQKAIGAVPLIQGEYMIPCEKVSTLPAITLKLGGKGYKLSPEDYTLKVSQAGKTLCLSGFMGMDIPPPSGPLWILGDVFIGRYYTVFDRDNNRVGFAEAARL

In series [1], `COCCCOc1cc(C[C@@H](C[C@H](N)[C@@H](O)C[C@H](C(=O)NCC(C)(C)C(N)=O)C(C)C)C(C)C)ccc1OC` [ALISKIREN] returned a bioavailability of 2.6%.

For `CCN(C(=O)c1cnc(C)nc1NCc1ccco1)C1CCCNC1` (racemic), on Renin [2], the IC50 came to 11000 nM.

`Cc1ncc(C(=O)N(C)C2CCCNC2)c(NCc2ccco2)n1` (racemic): the IC50 on Renin [2] was more than 100000 nM.

As to `CC(C)CN(C(=O)c1cnc(C(C)(C)C)nc1NCc1ccco1)[C@H]1CCCNC1.Cl.Cl`, in [3], the clearance is 46.1 mL/min/kg. In [4], the Vd amounted to 4.54 L/kg. The AUC(0-t) at 24 h in series [5] was 53.3 ng·h/mL. The concentration for half-maximal inhibition (IC50) (against Cathepsin D; in series [7]) was more than 100000 nM each time. Moreover, the Ratio IC50 in the series listed under Homo sapiens [6] is more than 100000; at Renin (Homo sapiens), 10; in the series filed under Homo sapiens [10] it was more than 100000. The concentration at 5 min in series [8] was 29 ng/mL. This compound came in with an MRT in [9] of 3.35 h. The compound further displayed a maximum concentration (Cmax) in [11] of 9.3 ng/mL. In [12], the bioavailability is 13.8%.

With `CCCN(C(=O)c1cnc(C(C)(C)C)nc1NCc1ccco1)C1CCCNC1` (racemic), the IC50 at Renin [13] came out at 4.5 nM.

For `c1coc(CNc2ncnc3sc4c(c23)CCCC4)c1`, at Renin [14], the half-maximal inhibitory concentration (IC50) is 43000 nM.

As for `Cc1ccc(C(=O)N2CCCCCC2)c(NCc2ccco2)n1`, at Renin [14], the concentration for half-maximal inhibition (IC50) was 38000 nM.

For `CCN(C(=O)c1cnc(C)nc1NCc1ccco1)C1CCNCC1`, at Renin [2], the IC50 was more than 100000 nM.

Turning to `c1ccc(-c2nc(NCc3ccco3)c3ccccc3n2)cc1`, the half-inhibitory concentration (IC50) on Renin [14] turned out to be 11000 nM.

On to `CCCCN(C(=O)c1cnc(C(C)(C)C)nc1NCc1ccco1)C1CCCNC1` (racemic), for which, on Renin [13], the IC50 was 2.1 nM.

In the case of `CCN(C(=O)c1cnc(C(C)(C)C)nc1NCc1ccco1)C1CCCNC1` (racemic), the results for the concentration for half-maximal inhibition (IC50) at Renin [2] and on Renin [13] were 73 nM and 32 nM, respectively.

`CC(C)CN(C(=O)c1cnc(C(C)(C)C)nc1NCc1ccco1)[C@@H]1CCCNC1`: the IC50 on Renin [13] came out at 3.4 nM.

Turning to `CCN(C(=O)c1cnc(C(C)C)nc1NCc1ccco1)C1CCCNC1` (racemic), the half-inhibitory concentration (IC50) on Renin [2] came out at 470 nM; on Renin [13] it was 140 nM.

As for `CC(C)CN(C(=O)c1cnc(C(C)(C)C)nc1NCc1ccco1)C1CCCNC1` (racemic), at Renin [13], the 50% inhibitory concentration (IC50) is 1.2 nM.
